Results on one compound are retold here after ChEMBL document CHEMBL3871264, “Design of a novel thiophene inhibitor of 15-lipoxygenase-1 with both anti-inflammatory and neuroprotective properties” (Eur J Med Chem, 2016).

The source made the active and inactive calls. The calls are words filed in the database; no cut-off is given here.

The target of this assay is T1, Polyunsaturated fatty acid lipoxygenase ALOX15 (Mus musculus) (UniProt P39654).
T1 sequence (whole entry): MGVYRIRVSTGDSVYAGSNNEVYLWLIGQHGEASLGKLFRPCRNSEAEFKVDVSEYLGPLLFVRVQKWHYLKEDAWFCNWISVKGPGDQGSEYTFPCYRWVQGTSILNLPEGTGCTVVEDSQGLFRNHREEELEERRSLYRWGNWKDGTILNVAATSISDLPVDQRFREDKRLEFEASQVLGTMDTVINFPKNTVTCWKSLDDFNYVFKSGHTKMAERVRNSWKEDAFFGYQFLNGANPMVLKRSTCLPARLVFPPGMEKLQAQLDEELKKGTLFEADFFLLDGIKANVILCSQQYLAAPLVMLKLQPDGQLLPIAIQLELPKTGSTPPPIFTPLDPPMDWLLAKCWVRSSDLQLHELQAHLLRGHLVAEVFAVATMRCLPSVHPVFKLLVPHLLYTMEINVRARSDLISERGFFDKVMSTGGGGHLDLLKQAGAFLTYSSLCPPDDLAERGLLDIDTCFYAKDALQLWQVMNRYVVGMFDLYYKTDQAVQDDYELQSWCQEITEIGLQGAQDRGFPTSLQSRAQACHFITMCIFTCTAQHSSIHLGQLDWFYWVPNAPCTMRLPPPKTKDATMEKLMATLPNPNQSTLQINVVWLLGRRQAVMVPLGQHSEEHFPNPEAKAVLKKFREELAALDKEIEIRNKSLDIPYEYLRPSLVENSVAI
Description: Inhibition of 15-LOX-1 in mouse HT22 cells assessed as protection against glutamate-induced cell impedance at 5 to 10 uM cotreated with glutamate measured for 16 to 20 hrs by real time cell viability assay. The following applies: HT-22. It is filed as cell-based. An outline of the steps:
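HT-22 cells were seeded at 8x10^3 per well, incubated overnight, then given 4 mM glutamate. Inhibitor was either co-applied (1-20 µM; PD146176 at 1 µM) or added at 10 µM 2, 4, 6 or 8 h after glutamate. Impedance was recorded in real time for 16-20 h, with cell index normalized just before glutamate addition.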

Regarding `CCCCNC(=O)c1cc(-c2ccccc2)sc1N`, the inhibition entry was “Active”.
